UHRF1 MBD2 ctr = human UHRF1 methylated DNA binding inhibitors | Q96T88 | UHRF1 binding to methylated oligo, TR-FRET | inhibition, % at 4.4 µM | actives 0.75% (n = 370,000) | AID 687016; in the data active means inhibition above about 21%;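 further: UHRF1 SRA domain binding a hemimethylated CpG hairpin DNA probe; 0% = median of test compound wells and 100% = reference inhibitor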
Target sequence (Q96T88 whole entry, looked up, the tested form may be a part): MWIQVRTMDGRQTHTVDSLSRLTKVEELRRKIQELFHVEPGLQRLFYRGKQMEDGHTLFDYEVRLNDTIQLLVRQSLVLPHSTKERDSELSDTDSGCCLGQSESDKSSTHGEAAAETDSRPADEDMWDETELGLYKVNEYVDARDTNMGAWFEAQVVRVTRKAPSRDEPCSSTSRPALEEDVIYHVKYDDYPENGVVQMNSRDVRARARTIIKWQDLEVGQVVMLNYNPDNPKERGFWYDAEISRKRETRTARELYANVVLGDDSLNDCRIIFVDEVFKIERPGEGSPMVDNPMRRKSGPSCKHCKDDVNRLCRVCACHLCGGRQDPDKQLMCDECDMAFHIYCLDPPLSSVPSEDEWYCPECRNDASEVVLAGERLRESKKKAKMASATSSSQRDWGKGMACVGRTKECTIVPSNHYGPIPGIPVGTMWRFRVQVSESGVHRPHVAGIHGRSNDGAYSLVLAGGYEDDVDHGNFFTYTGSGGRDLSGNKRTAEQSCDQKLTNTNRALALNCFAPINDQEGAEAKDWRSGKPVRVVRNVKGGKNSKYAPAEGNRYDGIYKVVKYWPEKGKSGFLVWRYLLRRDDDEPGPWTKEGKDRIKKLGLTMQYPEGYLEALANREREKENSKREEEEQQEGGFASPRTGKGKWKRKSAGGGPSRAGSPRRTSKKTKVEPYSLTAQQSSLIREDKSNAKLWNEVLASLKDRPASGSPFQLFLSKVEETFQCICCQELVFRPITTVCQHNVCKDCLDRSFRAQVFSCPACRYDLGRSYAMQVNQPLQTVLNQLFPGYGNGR
PRMT1 inh = blocks human protein arginine methyltransferase 1 | Q99873 | recombinant PRMT1, activity-based probe fluorescence polarization | inhibition, % at 2.79 µM | actives 1.3% (n = 370,000) | AID 652257;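 active means inhibition above about 21% made by adding two undisclosed values, limit read from the data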
RBBP9 inh = blocks human serine hydrolase RBBP9 | O75884 | recombinant RBBP9, FP-Rh probe fluorescence polarization | inhibition, % at 7.94 µM | actives 0.2% (n = 220,000) | AID 1515;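 active means inhibition above the campaign mean of all tested compounds plus 3 SD, cut at about 14% in these data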;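 further: plate controls were DMSO wells with RBBP9 for no effect and wells lacking RBBP9 protein for full effect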
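Test system – recombinant human RBBP9 · Input – RBBP9 2.5 µM in dispensing solution, pre-mixing · Medium – Tris buffer pH 8.0, NaCl, Pluronic · Schedule – preincubation 30 min plus labeling 45 min at 25 °C · Measured by – fluorescence polarization · Measure – % inhibition · Controls – DMSO and no-protein wells · Replicates – one well per compound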
ABHD5 PLIN5 PPI = inhibitors of human ABHD5-perilipin-5 interaction. Q00G26+Q8WTS1. actives 0.78% (n = 360,000). inhibition, % at 4 µM. Split G. princeps luciferase complementation, luminescence, 4 h. AID 602281;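 active means inhibition above the mean inhibition across every tested compound plus 3 SD, cut at about 22% in these data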;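 further: 0% = DMSO only wells and the 100% control is not disclosed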
LEDGF integ inh = blocks HIV-1 LEDGF/p75-dependent DNA integration | AID 743269 | actives 0.64% (n = 370,000) | inhibition, % at 3.7 µM | TR-FRET IN-LEDGF/p75 DNA integration, Eu/Cy5;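 active means inhibition above the screen-wide mean plus 3 SD, cut at about 13% in these data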;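 further: signal is the Cy5 over europium emission ratio at 671 and 618 nm; 0% = plate median of compound wells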
MBD2 inh = MBD2-methylated oligo binding inhibition; inhibition, % at 4.4 µM; TR-FRET, MBD2 binding to methylated oligonucleotide; actives 0.31% (n = 370,000); in the data active means inhibition above about 13%
PRMT1 inh conf = confirmation of human PRMT1 inhibitors. recombinant His-PRMT1, activity-based probe fluorescence polarization. actives 42% (n = 3,300). shares compounds with PRMT1 inh. inhibition, % at 2.79 µM;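 active means mean inhibition across replicates above the hit cutoff derived for the earlier primary screen, cut at about 22% in these data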
Starred values were filed as active, the others as inactive; · = no result given; ! = not confirmed by another sample. A selection: hits, their analogues and other compounds. The true share with any hit is near 3.1%.

SMILES | UHRF1 MBD2 ctr | PRMT1 inh | RBBP9 inh | ABHD5 PLIN5 PPI | LEDGF integ inh | MBD2 inh | PRMT1 inh conf
OCCn1c(-c2ccc(F)cc2)csc1=Nc1ccccc1 | -3 | 42* | -8 | -8 | -4 | 2 | 0
CC(C)NC(=O)c1sc2nc(-c3cccs3)cc(-c3cccs3)c2c1N | -1 | 30* | -3 | · | -1 | -2 | 3
Cc1cc2c(=O)n(Cc3ccco3)c(SCC(=O)NCc3ccco3)nc2s1 | 16 | 58* | -11 | 10 | 12 | 0 | 18
CCC[C@H]1[C@@H](NC(=O)NCC)CC[C@@]23CCCN2C(=O)CCC[C@@H]13 | 1 | -3 | · | · | 7 | 4 | ·
Cc1ccc(N2C(=O)CS/C2=N\C(=S)Nc2ccccc2)cc1 | -1 | 28* | -7 | -46 | -3 | 1 | 3
C#CCN1CC(N(C)CCOC(=O)c2cc(C)cc(C)c2)CS1(=O)=O (stereo not drawn) | -1 | -2 | · | · | 0 | -5 | ·
CC(=O)Nc1ccc(NC(=O)c2c([N+](=O)[O-])cnn2C)cc1 | -4 | -1 | · | -12 | -1 | -1 | ·
Cc1ccc(S(=O)(=O)N[C@H](C(=O)OCC(=O)NC(=O)Nc2ccc3c(c2)OCCO3)C(C)C)cc1 | 2 | 2 | 3 | 15 | -2 | 3 | ·
CCOc1ccc(CNC(=O)CCS(=O)(=O)c2ccc3c(c2)oc(=O)n3C)cc1 | 18 | -2 | · | 1 | 5 | -1 | ·
O=C(O)/C=C\C(=O)Nc1ccccc1C#Cc1ccccc1 | -4 | 14 | -8 | 1 | -2 | -2 | ·
COc1ccccc1N1CCN(C(=O)COc2cccc3ccccc23)CC1 | -2 | -1 | · | 18 | 1 | 1 | ·
COc1ccc(NC(=O)CS(=O)(=O)c2cn(CC(=O)N3CCOCC3)c3ccccc23)cc1OC | 1 | 35* | · | -13 | -5 | 4 | 21*
CSCC(=O)Nc1cc(C)on1 | 7 | 7 | 0 | 5 | 1 | 3 | ·
CCOc1ccc(C(=O)NCC(C)C)cc1 | 0 | -3 | -5 | 4 | 2 | -4 | ·
COc1ccc(-c2nc3c(s2)CN(S(C)(=O)=O)CC3)cc1OC | 0 | 35* | · | 2 | -3 | 5 | 4
O=C(CCNC(=O)c1ccco1)NCCc1ccc(Cl)cc1 | 0 | 47* | · | 12 | -1 | -1 | 1
CCC(=O)Nc1ccc(N2CCOCC2)c(S(=O)(=O)Nc2ccc(OC)cc2)c1 | 1 | -2 | 5 | 0 | -2 | -1 | ·
CCOC(=O)c1c(NC(=O)c2ccccc2C(=O)O)sc2c1CCCC2 | 4 | 7 | · | -4 | 1 | 6 | ·
CCOC(=O)c1nc(S(C)(=O)=O)ncc1N1CCOCC1 | 1 | 2 | -5 | 14 | -4 | -2 | ·
CC(C)[C@H](N)C(=O)N[C@H](C(=O)N1CCC2CCN(S(=O)(=O)c3ccccc3)CC21)C(C)C (stereo partly drawn) | -4 | 2 | · | · | -1 | -2 | ·
CCC(C(=O)Nc1ccccc1N1CCCC1)c1cccc(Cl)c1 (stereo not drawn) | -1 | 2 | · | · | 3 | -1 | ·
O=C(NC1CCN(Cc2ccccc2)CC1)c1cc(S(=O)(=O)N2CCOCC2)ccc1Cl | -3 | 113* | · | -7 | 0 | -3 | 5
COc1ccc(OC)c(-n2c(-c3cc(-c4ccc(F)cc4)n[nH]3)n[nH]c2=S)c1 | 2 | 35* | -7 | -2 | -3 | 6 | 6
Oc1ccc2ccccc2c1CNc1cnc2ccccc2c1 | 0 | 43* | 2 | 22* | -7 | -4 | 29*
CC1CCN(C2CC(=O)N(c3ccccc3)C2=O)CC1 (stereo not drawn) | 4 | 81* | -6 | 6 | 3 | 4 | 4
CCN(CC)C(=O)CC[C@H]1CC[C@]2(CCCN(Cc3ccc(OC)cc3)C2)O1 | -1 | -3 | · | · | 1 | 1 | ·
